Experimental findings from ChEMBL document CHEMBL1177863, “Diorganotin(IV) derivatives of ONO tridentate Schiff base: synthesis, crystal structure, in vitro antimicrobial, anti-leishmanial and DNA binding studies” (Eur J Med Chem, 2010) are described below.

SMILES strings stand for the structures. ≈ marks a conversion by molar mass, not a printed value.

Broadly, the inhibition is how much of the control response was suppressed. A word on the IC50: it is the concentration that inhibits the measured activity by half. A higher IC50 goes with lower potency.

One data set concerns Candida albicans. Put plainly: Antifungal activity against Candida albicans ATCC 2192 at 200 ug/ml by agar tube dilution test. It counts as functional.
For the next data set, the system named is Aspergillus flavus. Put plainly: Antifungal activity against Aspergillus flavus ATCC 1030 at 200 ug/ml by agar tube dilution test. It counts as functional.
A further data set deals with Microsporum canis. Put plainly: Antifungal activity against Microsporum canis ATCC 9865 at 200 ug/ml by agar tube dilution test. The class given is functional.
In another data set the test system is Fusarium solani. Put plainly: Antifungal activity against Fusarium solani ATCC 11712 at 200 ug/ml by agar tube dilution test. It counts as functional.
A further data set deals with Trichophyton longifusum. Put plainly: Antifungal activity against Trichophyton longifusum ATCC 22397 at 200 ug/ml by agar tube dilution test. The class given is functional.
The test system of a further data set is Nakaseomyces glabratus. Put plainly: Antifungal activity against Candida glabrata ATCC 90030 at 200 ug/ml by agar tube dilution test. The class given is functional.
The subject of a further data set is Leishmania major. Put plainly: Antileishmanial activity against Leishmania major MHOM/PK/88/DESTO promastigotes by alamar blue assay. The class given is functional, organism-based. On the technique in general: Resazurin is reduced to fluorescent resorufin, in cell work by metabolically active cells.
Data set [1] is described as follows: Toxicity against Artemia salina nauplii larvae. The class given is organism-based. To be noted: in vivo, read-out: LD50 (the source's name). In a few lines: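 Brine shrimp lethality bioassay. LD50 was derived from the mortality data by Finney's probit analysis.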
A further data set relates to Bacillus subtilis. Put plainly: Antibacterial activity against Bacillus subtilis ATCC 11774 […] by agar well-diffusion method. It counts as functional. In a few lines: (§1)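 Test compounds dissolved in DMSO at 1 mg mL-1 and applied in agar wells; imipenem reference at 10 mg/disc. Inhibition zone diameter was read and graded as 3-6 mm non-significant, 7-9 mm low, 10-12 mm good, and >12 mm significant.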
(In general: A growth-free zone around the sample is the usual read-out of agar diffusion tests.)

For the next data set, the system named is Staphylococcus aureus. Put plainly: Antibacterial activity against Staphylococcus aureus ATCC 25923 […] by agar well-diffusion method. It counts as functional. In a few lines: as §1
A further data set deals with Escherichia coli. Put plainly: Antibacterial activity against Escherichia coli ATCC 11229 […] by agar well-diffusion method. The class given is functional. The procedure, abridged:
as §1

The test system of another data set is Shigella flexneri. Put plainly: Antibacterial activity against Shigella flexneri ATCC 10782 […] by agar well-diffusion method. It counts as functional. In a few lines: as §1
In the next data set the test system is Pseudomonas aeruginosa. Put plainly: Antibacterial activity against Pseudomonas aeruginosa ATCC 10145 […] by agar well-diffusion method. The class given is functional. The procedure, abridged: as §1
In a further data set the test system is Salmonella enterica. Put plainly: Antibacterial activity against Salmonella typhi ATCC 10749 at 10 mg/disk by agar well-diffusion method. The class given is functional, Salmonella enterica subsp. enterica serovar Typhi. The procedure, abridged: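 Agar well-diffusion assay with compounds at 1 mg mL-1 in DMSO. Imipenem served as the reference disc. The read-out is the inhibition zone diameter in mm, graded as 3-6 non-significant, 7-9 low, 10-12 good and >12 significant.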

With `O=CN/N=C/c1ccccc1O`, the inhibition at 200 µg/mL in the data set with Candida albicans was determined as 0%; in the data set on Aspergillus flavus, 40%; in the data set on Microsporum canis, 0%; in the data set on Fusarium solani, 0%; in the data set with Trichophyton longifusum it was 0%; in the data set with Nakaseomyces glabratus it was 0%. The same molecule came in with an IC50 in the data set on Leishmania major of 24 µg/mL (≈ 146 µM).
With `COc1cc([C@@H]2c3cc4c(cc3[C@@H](O[C@@H]3O[C@@H]5CO[C@@H](C)O[C@H]5[C@H](O)[C@H]3O)[C@H]3COC(=O)[C@H]23)OCO4)cc(OC)c1O` [ETOPOSIDE], the LC50 in [1] was found to be 7.46 µg/mL (≈ 12.7 µM).
As for `C[C@@H](O)[C@H]1C(=O)N2C(C(=O)O)=C(SCCNC=N)C[C@H]12` [IMIPENEM ANHYDROUS], the “diameter of the inhibition zone (DIZ)” value is 37 mm with Bacillus subtilis; 26 mm in the data set with Staphylococcus aureus; 30 mm with Escherichia coli; 36 mm with Shigella flexneri; 32 mm in the data set with Pseudomonas aeruginosa; 30 mm in the data set with Salmonella enterica.
